Assay results from different studies.
Protocols differ between the studies behind these lines.
Read-out: enzyme activity
Action: inhibitor
SRC: Proto-oncogene tyrosine-protein kinase Src (SRC, Homo sapiens, UniProt P12931)

With `Nc1ncnc2occ(-c3ccc(NC(=O)Nc4cc(C(F)(F)F)ccc4F)cc3)c12` the remaining activity was 0.2% (SRC; 20 µM).
`Cc1ccc(C(=O)Nc2ccc(CN3CCN(C)CC3)c(C(F)(F)F)c2)cc1C#Cc1cnc2cccnn12` gave a remaining activity of 12% (SRC; 23.5 nM).
`CCN(CC)c1ccc(C2=NNC(=O)CC2C)cc1[N+](=O)[O-]` (stereo not drawn) has a remaining activity of 94% (SRC; 10 µM).
`CC(C)(C)c1nc2c(s1)c1nc(N)ncc1c1ccc(NS(=O)(=O)c3c(F)cccc3F)c(F)c12` gave a remaining activity of 89% (SRC; radiometric; 1 µM).
The remaining activity of `O=C(Nc1cnn(-c2csc(C(=O)NC3COC3)c2)c1)Nc1ccccc1Cl` is reported as 91.1% (SRC; 5 µM).
For `O=c1cc(-c2cccc3c2Sc2ccccc2S3)oc(N2CCOCC2)c1`, the remaining activity was 106% (SRC; 0.5 µM).
With `COc1cc(Nc2cnc(C#N)c(O[C@H](C)CN(C)C)n2)ncc1-c1cnn(C)c1` the remaining activity was 81% (SRC; radiometric; 1 µM).
With `Cc1[nH]c(/C=C2\C(=O)Nc3ccc(F)cc32)c(C)c1C(=O)N[C@H]1CCN(C(=O)N(C)C)C1` the remaining activity was 109% (SRC; 0.1 µM).
The remaining activity of `Nc1nc(NC2CCCCC2)sc1C(=O)c1ccccc1` is reported as 99% (SRC; 10 µM).
`Cc1ccc(NC(=O)c2ccc(C)c(C(F)(F)F)c2)cc1C#Cc1nn(C2CCC(O)CC2)c2ncnc(N)c12` (stereo not drawn) gave a remaining activity of 20% (Proto-oncogene tyrosine-protein kinase Src (SRC, Homo sapiens, UniProt P12931, T341M); 10 µM).
`CC(C)(O)[C@H]1CC[C@H](Nc2ccc3ncc(-c4cccc(C(F)(F)F)c4)n3n2)CC1` gave a remaining activity of 27.9% (SRC; 1 µM).
The remaining activity of `Cn1c(=O)n(-c2ccc(C(C)(C)C#N)cc2)c2c3cc(-c4cnc5ccccc5c4)ccc3ncc21` is reported as 121% (SRC; 10 µM).
